Here are results for 4 molecules from PMC7240809 (ACS Omega, 2020).

Some results are limits rather than exact numbers.

The nature of series [1]: Biodistribution in C57BL/6J mice bearing B16–F10 melanoma. It is filed as in vivo. The settings on record: C57BL/6J, mouse, total radioactivity; for tissue uptake at 1 h / tissue uptake at 2 h: intravenous; for tissue to tissue ratio at 1 h / tissue to tissue ratio at 2 h: iv. The procedure, abridged: (§1)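 Male C57BL/6J mice (8–12 weeks) were inoculated subcutaneously on the right dorsal flank with 1 × 10^6 B16–F10 cells and used at 6–8 mm tumor diameter. They received 1–2 MBq 68Ga-labeled test peptide by tail vein under anesthesia, with or without co-injected 0.5 mg BMS 470539. At 1 or 2 h p.i., blood and organs were weighed and gamma-counted. Uptake is %ID/g (mean ± SD); blocked vs unblocked compared by two-way ANOVA with Holm–Sidak.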

In a further series the test system is B16–F10 melanoma. Described as above. It is filed as in vivo. An outline of the steps:
as §1

For a further series, the system named is B16–F10 cells. Put plainly: Internalization assay. The format is cell-based, Mus musculus. The note with it: 2 h, 37 °C. The procedure, abridged: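 B16–F10 mouse melanoma cells were grown in DMEM with 10% FBS and penicillin/streptomycin, then seeded overnight on poly-D-lysine plates. They were incubated with 68Ga-labeled test peptide at 37 °C with mild agitation for 30, 60, 90 or 120 min, then washed with PBS. Cells were trypsinized for the internalized fraction, and both fractions were gamma-counted in triplicate or quadruplicate.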

Series [2] can be described thus: In vivo stability, radio-HPLC of mouse urine. The arrangement: species or system mice. The note with it: 1 h p.i., intravenous. An outline of the steps: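 Mice under 2% isoflurane received approximately 4–6 MBq 68Ga-labeled test peptide intravenously and recovered freely. At 1 h p.i. they were euthanized by CO2, and urine was collected. Urine was analyzed for metabolites by reversed-phase C18 HPLC in 21% acetonitrile with 0.1% TFA to give percent intact peptide. Three or four independent experiments were run.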

Another series concerns the target MC5R. The note with it: read-out: binding affinity to MC5R; cited from earlier work.
The target of series [3] is melanocortin 1 receptor (MC1R). The settings on record: read-out: binding affinity (Ki) to MC1R; cited from earlier work.
The target of another series is MC3R. The settings on record: read-out: binding affinity to MC3R; cited from earlier work.
For another series, the target named is MC4R. The settings on record: read-out: binding affinity to MC4R; cited from earlier work.
A further series deals with MC1R (Homo sapiens) (UniProt Q01726). The settings on record: cited from earlier work.
UniProt Q01726, sequence (Q01726 whole entry): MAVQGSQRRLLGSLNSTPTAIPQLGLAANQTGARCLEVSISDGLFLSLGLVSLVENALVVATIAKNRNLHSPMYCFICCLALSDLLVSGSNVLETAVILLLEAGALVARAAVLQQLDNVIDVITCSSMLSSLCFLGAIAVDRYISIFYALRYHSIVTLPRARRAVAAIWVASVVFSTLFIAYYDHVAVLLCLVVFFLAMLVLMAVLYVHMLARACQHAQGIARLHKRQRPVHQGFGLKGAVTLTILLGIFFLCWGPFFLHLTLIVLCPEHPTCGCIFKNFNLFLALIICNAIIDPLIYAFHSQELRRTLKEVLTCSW
The next series addresses MC4R (Homo sapiens) (UniProt P32245). The note with it: cited from earlier work.
UniProt P32245, sequence (P32245 whole entry): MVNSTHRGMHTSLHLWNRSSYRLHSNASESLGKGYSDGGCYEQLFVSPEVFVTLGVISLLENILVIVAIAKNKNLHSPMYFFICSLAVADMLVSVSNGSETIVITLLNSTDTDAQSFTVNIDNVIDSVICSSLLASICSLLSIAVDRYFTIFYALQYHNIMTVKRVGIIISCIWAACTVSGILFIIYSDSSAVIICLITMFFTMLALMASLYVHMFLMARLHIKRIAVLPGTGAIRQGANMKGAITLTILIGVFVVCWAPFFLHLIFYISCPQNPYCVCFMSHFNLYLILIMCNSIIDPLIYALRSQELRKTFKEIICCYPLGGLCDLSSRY
A further series concerns the target MC5R (Homo sapiens) (UniProt P33032). The note with it: cited from earlier work.
UniProt P33032, sequence (P33032 whole entry): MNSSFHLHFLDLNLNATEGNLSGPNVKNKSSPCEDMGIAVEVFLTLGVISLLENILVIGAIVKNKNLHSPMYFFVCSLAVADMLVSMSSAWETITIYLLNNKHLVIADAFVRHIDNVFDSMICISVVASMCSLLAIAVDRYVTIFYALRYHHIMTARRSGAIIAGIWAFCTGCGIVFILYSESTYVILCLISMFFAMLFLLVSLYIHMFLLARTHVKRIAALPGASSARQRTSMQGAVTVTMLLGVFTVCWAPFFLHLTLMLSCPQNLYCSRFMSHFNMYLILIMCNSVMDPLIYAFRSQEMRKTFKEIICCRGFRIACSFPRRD
For a further series, the target named is MC3R (Homo sapiens) (UniProt P41968). The settings on record: cited from earlier work.
UniProt P41968, sequence (P41968 whole entry): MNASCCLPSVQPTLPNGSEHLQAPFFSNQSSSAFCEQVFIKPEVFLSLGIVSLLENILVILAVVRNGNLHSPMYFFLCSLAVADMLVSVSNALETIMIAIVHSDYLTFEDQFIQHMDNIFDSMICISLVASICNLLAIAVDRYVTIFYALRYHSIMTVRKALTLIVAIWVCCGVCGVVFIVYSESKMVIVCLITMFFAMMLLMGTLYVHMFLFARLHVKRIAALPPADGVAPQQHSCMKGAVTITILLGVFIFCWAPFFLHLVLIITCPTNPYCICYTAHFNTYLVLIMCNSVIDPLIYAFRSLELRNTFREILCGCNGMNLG

The tissue uptake is the share of the injected amount in each gram of the tissue.

`CCCC[C@H](NC(=O)CN1CCC(NC(=O)CN2CCN(CC(=O)O)CCN(CC(=O)O)CCN(CC(=O)O)CC2)CC1)C(=O)N[C@H]1CC(=O)NCCCC[C@@H](C(N)=O)N(C)C(=O)[C@H](Cc2c[nH]c3ccccc23)N(C)C(=O)[C@H](CCCNC(=N)N)N(C)C(=O)[C@@H](Cc2ccccc2)NC(=O)[C@H](Cc2cnc[nH]2)N(C)C1=O` [[^68Ga]Ga-CCZ01099, metal not drawn]: the tissue uptake at 1 h in series [1] (B16F10 tumor) worked out at 6.33 ± 1.48 %ID/g; in series [1] (adrenal glands), 0.79 ± 0.72 %ID/g; in [1] (blood), 0.65 ± 0.12 %ID/g; in series [1] (bone), 0.33 ± 0.18 %ID/g; in series [1] (heart), 0.24 ± 0.06 %ID/g; in series [1] (intestine, 0.5 mg), 0.17 ± 0.05 %ID/g. Moreover, the tissue uptake at 1 h was found to be 0.34 ± 0.07 %ID/g in series [1] (intestine); 5.59 ± 0.88 %ID/g in series [1] (kidneys); 0.53 ± 0.07 %ID/g in series [1] (liver); 0.69 ± 0.11 %ID/g in series [1] (lungs); 0.16 ± 0.05 %ID/g in series [1] (muscle); 0.22 ± 0.11 %ID/g in series [1] (stomach). Further, the tissue uptake at 1 h was 0.3 ± 0.08 %ID/g in [1] (thyroid) and 0.2 ± 0.06 %ID/g in [1] (male, testes). Also, the tissue to tissue ratio at 1 h worked out at 9.94 ± 2.93 in series [1] (tumor and blood); 23.3 ± 12.1 in series [1] (tumor and bone); 1.13 ± 0.22 in [1] (tumor and kidneys); 11.9 ± 2.26 in series [1] (tumor and liver); 40.6 ± 11.9 in [1] (tumor and muscle). For the same molecule, the tissue to tissue ratio at 2 h turned out to be 52.7 ± 13.4 in series [1] (tumor and bone); 11.8 ± 2.72 in series [1] (tumor and liver). Further, the tissue uptake at 2 h in [1] (male, seminal glands) stood at 0.04 ± 0.01 %ID/g; in series [1] (male, testes), 0.07 ± 0.01 %ID/g. Also, the tumor/blood uptake ratio in the series with B16–F10 melanoma (1 h p.i. blocked (n = 5), co-injection of 0.5 mg BMS 470539) came out at 2.24 ± 0.40; in the series with B16–F10 melanoma (1 h p.i. unblocked (n = 5)), 9.94; in the series with B16–F10 melanoma (2 h p.i. unblocked (n = 4)), 27.7. Also, the tumor/bone uptake ratio in the series on B16–F10 melanoma (1 h p.i. unblocked (n = 5)) was 23.3; in the series on B16–F10 melanoma (2 h p.i. unblocked (n = 4)), 52.7. For the same molecule, the results for the tumor/muscle uptake ratio in the series with B16–F10 melanoma (1 h p.i. unblocked (n = 5)) and in the series on B16–F10 melanoma (2 h p.i. unblocked (n = 4)) were 40.6 and 125, respectively. In addition, the “reduction of tumor uptake by blocking” value with B16–F10 melanoma (1 h p.i., blocking with BMS 470539, p < 0.001) was 91%. In addition, in the series on B16–F10 cells, the radioactivity internalized is 48%. Besides, the “percentage of intact peptide” value in series [2] is not below 98%.
“Ac-Nle^4-Cyclo[Asp^5-His^6-D-Phe^7-Arg^8-Trp^9-Lys^10]αMSH4-10-NH2 [MTII]”: the Ki on MC5R is 0.0461 µM; in [3] it was 0.00069 µM; at MC3R, 0.0341 µM.
For “Alpha-melanocyte-stimulating hormone [αMSH]”, the Ki at MC4R was 0.9 µM.
On to αMSH (from UniProt P01189), for which the Ki with MC1R (Homo sapiens) was 0.00023 µM; with MC4R (Homo sapiens), 0.9 µM; with MC5R (Homo sapiens), 7.16 µM; with MC3R (Homo sapiens) it was 0.0315 µM.
